Test results taken from ChEMBL document CHEMBL1141224, “Parallel solution-phase and microwave-assisted synthesis of new S-DABO derivatives endowed with subnanomolar anti-HIV-1 activity” (J Med Chem, 2005).
The source made the active and inactive calls. The rule behind the calls is not given here.

Columns and labels:
[1] = system: Human immunodeficiency virus 1; test: Antiviral activity against wild type HIV1 NL4-3 infected MT4 cells by MTT method; format: functional, organism-based; conditions: Human immunodeficiency virus 1, NL4-3, MT4
In short: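 MT-4 lymphoid cells infected with HIV-1 NL4-3 in the presence of graded drug concentrations. Viable cells counted by MTT colorimetric assay at day 5 post-infection. EC50 is the concentration protecting 50% of cells from HIV-induced death. Mean of at least two experiments.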

[2] = system: Human immunodeficiency virus 1; test: Antiviral activity against HIV1 IRLL98 mutant strain infected MT4 cells by MTT method; format: functional, organism-based; conditions: Human immunodeficiency virus 1, IRLL98, MT4
In short: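 MT-4 cells infected with the HIV-1 mutant strain, or mock-infected for cytotoxicity, in the presence of a range of drug concentrations. Viable cells were counted by MTT colorimetric assay on day 5 post-infection. EC50 is the concentration that blocks 50% of HIV-induced cell death. Values are the mean of at least two experiments. IRLL98 carries RT mutations K101Q, Y181C and G190A, plus NRTI mutations.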

[3] = system: Human immunodeficiency virus 1; test: Antiviral activity against HIV1 Y188L mutant strain infected MT4 cells by MTT method; format: functional, organism-based; conditions: for EC50: Human immunodeficiency virus 1, Y188L, MT4
[4] = system: Human immunodeficiency virus type 1 reverse transcriptase (Human immunodeficiency virus 1), Q72547 [Y181I]; test: Inhibition of Y181I mutant HIV1 reverse transcriptase by [3H]dTTP poly(rA)/oligo(dT) incorporation at 400 uM
In short: (§1)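 RNA-dependent DNA polymerase assay of recombinant RT at 5–10 nM. Template: poly(rA)/oligo(dT) (0.3 μM 3'-OH ends) with 10 μM [3H]-dTTP. Run 10 min at 37 °C with increasing inhibitor. TCA-precipitated product was counted on GF/C filters. Highest concentration tested was 400 μM.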

[5] = system: Human immunodeficiency virus 1; test: Antiviral activity against HIV1 K103N mutant strain infected MT4 cells by MTT method; format: functional, organism-based; conditions: Human immunodeficiency virus 1, K103N
[6] = system: MT4; test: Cytotoxicity against MT4 cells by MTT method; format: functional; conditions: Homo sapiens
In short: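 Mock-infected MT-4 cells exposed to graded drug concentrations. Viability assessed by MTT colorimetric method at day 5. CC50 is the concentration causing 50% death of noninfected cells. Mean of at least two experiments.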

[7] = biological target: Human immunodeficiency virus type 1 reverse transcriptase (Human immunodeficiency virus 1) (UniProt Q72547)
[8] = system: Human immunodeficiency virus type 1 reverse transcriptase (Human immunodeficiency virus 1), Q72547 [K103N]
[9] = biological target: Human immunodeficiency virus type 1 reverse transcriptase (Human immunodeficiency virus 1) (UniProt Q72547); test: Inhibition of wild type HIV1 reverse transcriptase by [3H]dTTP poly(rA)/oligo(dT) incorporation at 400 uM; in short: as §1
[10] = system: Human immunodeficiency virus type 1 reverse transcriptase (Human immunodeficiency virus 1), Q72547 [K103N]; test: Inhibition of K103N mutant HIV1 reverse transcriptase by [3H]dTTP poly(rA)/oligo(dT) incorporation at 400 uM; in short: as §1
[11] = system: Human immunodeficiency virus type 1 reverse transcriptase (Human immunodeficiency virus 1), Q72547 [Y181I]

| Compound | EC50 [1] [µM] | EC50 [2] [µM] | EC50 [3] [µM] | ID50 [4] | EC50 [5] [µM] | CC50 [6] [µM] | ID50 [7] [µM] | ID50 [8] [µM] | ID50 [9] | ID50 [10] | ID50 [11] [µM] | Inhibition [3] [%] |
| --- | --- | --- | --- | --- | --- | --- | --- | --- | --- | --- | --- | --- |
| Cc1c(O)nc(SCc2ccc(Br)cc2)nc1Cc1c(Cl)cccc1Cl | 0.79 | > 53 | > 53 | inactive | > 53 | 13 | 0.39 | 9 |  |  |  |  |
| Cc1c(O)nc(S(=O)(=O)Cc2ccc([N+](=O)[O-])cc2)nc1Cc1c(Cl)cccc1Cl | > 53 | > 53 | > 53 | inactive | > 53 | > 53 |  |  | inactive | inactive |  |  |
| COc1cc(CSc2nc(O)c(C)c(Cc3c(F)cccc3F)n2)cc(OC)c1 | 18 | > 60 | > 60 | inactive | > 60 | > 60 |  |  | inactive | inactive |  |  |
| Cc1c(O)nc(SCc2cccc(Cl)c2)nc1Cc1c(Cl)cccc1Cl | 0.31 | 4.8 | > 59 |  | > 59 | > 59 | 2.3 | 400 |  |  | 400 |  |
| COc1ccc(CSc2nc(O)c(C)c(Cc3c(F)cccc3F)n2)cc1 | 0.026 | 0.69 | 10 | inactive | 0.69 | > 64 | 0.007 | 3.5 |  |  |  |  |
| COc1ccc(CCSc2nc(Cc3c(Cl)cccc3Cl)c(C)c(=O)[nH]2)cc1 | < 0.00014 | 0.00022 | 6.9 |  | 0.87 | > 57 | 0.026 | 3.2 |  |  | 1.5 |  |
| Cc1c(O)nc(SCc2ccc(O)cc2)nc1Cc1c(Cl)cccc1Cl | > 41 | > 41 | > 41 | inactive | > 41 | 41 |  |  | inactive | inactive |  |  |
| Cc1c(O)nc(SCc2ccc3c(c2)OCO3)nc1Cc1c(Cl)cccc1Cl | 0.12 | 0.51 | 33 | inactive | 5.3 | > 57 | 0.5 |  |  | inactive |  |  |
| COc1ccc(CSc2nc(O)c(C)c(Cc3ccc(F)cc3)n2)cc1 | > 8.9 | > 8.9 | > 8.9 | inactive | > 8.9 | 8.9 |  |  | inactive | inactive |  |  |
| Cc1c(O)nc(SCc2ccc(C#N)cc2)nc1Cc1c(F)cccc1F | 0.052 | > 65 | > 65 | inactive | > 65 | > 65 | 0.76 |  |  | inactive |  |  |
| Cc1c(O)nc(S(=O)(=O)Cc2ccc(Br)cc2)nc1Cc1c(Cl)cccc1Cl | > 50 | > 50 | > 50 | inactive | > 50 | > 50 |  |  | inactive | inactive |  |  |
| COc1ccc(CS(=O)(=O)c2nc(O)c(C)c(Cc3c(Cl)cccc3Cl)n2)cc1 | > 2.8 | > 2.8 | > 2.8 |  | > 2.8 | 2.8 | 0.006 | 10 |  |  | 27 |  |
| Cc1cn([C@H]2C[C@H](N=[N+]=[N-])[C@@H](CO)O2)c(=O)[nH]c1=O [ZIDOVUDINE] | 0.003 | 0.008 | 0.003 |  | 0.003 | 3.7 |  |  |  |  |  |  |
| Cc1c(O)nc(SCc2ccc([N+](=O)[O-])cc2)nc1Cc1c(Cl)cccc1Cl | 0.79 | 3.3 |  |  | 11 | > 58 | 0.009 | 0.12 |  |  | 0.22 | 31 |
| Cc1c(O)nc(SCc2cccc(F)c2)nc1Cc1c(Cl)cccc1Cl | 0.15 | 2.2 | > 61 | inactive | > 61 | > 61 | 2 | 35 |  |  |  |  |
| COc1ccc(CCCSc2nc(O)c(C)c(Cc3c(Cl)cccc3Cl)n2)cc1 | 0.00044 | 0.11 | > 1 |  | > 1 | 1 | 0.037 | 0.5 |  |  | 0.3 |  |
| Cc1c(O)nc(SCc2ccc(C#N)cc2)nc1Cc1c(Cl)cccc1Cl | 0.17 | 1 | > 60 | inactive | 0.1 | > 60 | 103 |  |  | inactive |  |  |
| Cc1c(O)nc(SCc2ccc3c(c2)C(=O)c2ccccc2C3=O)nc1Cc1c(Cl)cccc1Cl | 13 | > 48 | > 48 | inactive | > 48 | > 48 | 3.5 |  |  | inactive |  |  |
| Cc1c(O)nc(SCc2ccccc2)nc1Cc1c(Cl)cccc1Cl | 0.83 | > 64 | > 64 | inactive | > 64 | > 64 | 2.5 | 350 |  |  |  |  |
| CCOc1ccc(CSc2nc(O)c(C)c(Cc3c(Cl)cccc3Cl)n2)cc1 | 0.25 | 1.9 | > 58 | inactive | > 58 | > 58 | 2 |  |  | inactive |  |  |
| COc1ccc(CSc2nc(O)c(C)c(Cc3c(Cl)cccc3Cl)n2)c(OC)c1 | 1.33 | > 55 | > 55 | inactive | > 55 | > 55 | 25 |  |  | inactive |  |  |
| Cc1c(O)nc(SCc2ccc(F)cc2)nc1Cc1c(Cl)cccc1Cl | 0.11 | 2.7 | > 61 | inactive | 27 | > 61 | 16 |  |  | inactive |  |  |
| Cc1c(O)nc(SCc2ccc(Cl)cc2)nc1Cc1c(Cl)cccc1Cl | 0.47 | 2.1 | > 59 | inactive | > 59 | > 59 | 20 |  |  | inactive |  |  |
| O=C1Nc2ccc(Cl)cc2[C@@](C#CC2CC2)(C(F)(F)F)O1 [EFAVIRENZ] |  | 0.2 |  |  | 0.057 | > 0.32 |  |  |  |  |  |  |
| Cc1ccnc2c1NC(=O)c1cccnc1N2C1CC1 [NEVIRAPINE] | 0.052 | > 7.5 | > 7.5 |  | 3.9 | > 7.5 |  | 8 |  |  | 20 |  |
| Cc1c(O)nc(SCc2cccc(C#N)c2)nc1Cc1c(Cl)cccc1Cl | 0.89 | 5 | > 60 | inactive | > 60 | > 60 | 9.5 |  |  | inactive |  |  |
| Cc1c(Cc2c(F)cccc2F)nc(SCc2ccc([N+](=O)[O-])cc2)[nH]c1=O | 0.074 | > 62 | > 62 | inactive | > 62 | > 62 |  |  | inactive | inactive |  |  |
| COc1ccc(CSc2nc(O)c(C)c(Cc3c(Cl)cccc3Cl)n2)cc1OC | 0.2 | 0.93 | > 55 | inactive | 10 | > 55 | 1.2 |  |  | inactive |  |  |
| COc1cc(CSc2nc(O)c(C)c(Cc3c(Cl)cccc3Cl)n2)cc(OC)c1 | 33 | > 55 | > 55 | inactive | > 55 | > 55 | 256 |  |  | inactive |  |  |
| Cc1c(O)nc(SCc2ccc([N+](=O)[O-])cc2)nc1Cc1ccc(F)cc1 | > 65 | > 65 | > 65 | inactive | > 65 | > 65 |  |  | inactive | inactive |  |  |
